{"data": "Published values from different studies", "note": "Protocols differ between the studies behind these lines."}
{"Structure (SMILES)": "COc1ccc(-n2nc(C(=O)c3ccc(Nc4cnccn4)cc3)sc2=N)cc1", "tested on": "Salmonella enterica", "assay": "microbial growth, broth dilution", "test system": "ATCC13076 TYPHIMURIUM", "quantity": "MIC", "result": "50 µg/mL"}
{"Structure (SMILES)": "CN(C)CCNC(=O)c1ccc(-c2nc3ccc4[nH]ncc4c3c3c2CCCC3)cc1", "tested on": "BJ", "assay": "cell growth or viability", "conditions": "72 h", "quantity": "GI50", "result": "> 10 µM"}
{"Structure (SMILES)": "CC(=O)C1=NN(c2ccccc2)C(=C(C#N)C(=O)c2ccc(Nc3cnccn3)cc2)S1", "tested on": "Salmonella enterica", "assay": "microbial growth, broth dilution", "test system": "ATCC13076 TYPHIMURIUM", "quantity": "MIC", "result": "100 µg/mL"}
{"Structure (SMILES)": "Cc1nc(Nc2ncc(C(=O)Nc3c(C)cccc3Cl)s2)cc(N2CC[C@H](O)C2)n1", "tested on": "JVM-2", "assay": "cell growth or viability, ATP luminescence", "conditions": "10 µM, 72 h", "quantity": "inhibition", "result": "61%"}
{"Structure (SMILES)": "O=C(O)c1ccc(NCc2cccc(O)c2O)cc1", "tested on": "NCI-H69", "assay": "cell growth or viability, resazurin", "conditions": "72 h", "quantity": "IC50", "result": "32.2 µM"}
{"Structure (SMILES)": "Cc1cccc2c(=O)n(-c3ccccc3)c(SCC(=O)NN=Cc3ccc(OS(C)(=O)=O)cc3)nc12", "tested on": "Bacillus cereus", "assay": "microbial growth, well diffusion", "conditions": "20 µg/mL", "quantity": "inhibition zone", "result": "2 mm"}
{"Structure (SMILES)": "CN(C)CCNC(=O)c1ccc(-c2nc3ccc4[nH]ncc4c3c3c2CCCC3)c(F)c1", "tested on": "BJ", "assay": "cell growth or viability", "conditions": "72 h", "quantity": "GI50", "result": "9.72 µM"}
{"Structure (SMILES)": "COc1cccc(CNc2ccc(C(=O)O)cc2)c1", "tested on": "NCI-H69", "assay": "cell growth or viability, resazurin", "conditions": "72 h", "quantity": "IC50", "result": "> 100 µM"}
{"Structure (SMILES)": "Cc1n[nH]c2ccc3nc(-c4ccc(C(=O)NCCN(C)C)cc4)c4c(c3c12)CCCCC4", "tested on": "BJ", "assay": "cell growth or viability", "conditions": "72 h", "quantity": "GI50", "result": "> 10 µM"}
{"Structure (SMILES)": "O=C(O)c1cn(C2CC2)c2cc(N3CCNCC3)c(F)cc2c1=O", "tested on": "Bacillus cereus", "assay": "microbial growth, well diffusion", "conditions": "20 µg/mL", "quantity": "inhibition zone", "result": "5 mm"}
{"Structure (SMILES)": "O=C(N[C@H](CO)[C@H](O)c1ccc([N+](=O)[O-])cc1)C(Cl)Cl", "tested on": "Salmonella enterica", "assay": "microbial growth, broth dilution", "test system": "ATCC13076 TYPHIMURIUM", "quantity": "MIC", "result": "6.25 µg/mL"}
{"Structure (SMILES)": "COc1cc(CNc2ccc(C(=O)O)cc2)cc(OC)c1O", "tested on": "NCI-H69", "assay": "cell growth or viability, resazurin", "conditions": "72 h", "quantity": "IC50", "result": "> 100 µM"}
{"Structure (SMILES)": "CCCS(=O)(=O)Oc1ccc(C=NNC(=O)CSc2nc3ccc(Cl)cc3c(=O)n2-c2ccccc2)cc1OC", "tested on": "Bacillus cereus", "assay": "microbial growth, well diffusion", "conditions": "20 µg/mL", "quantity": "inhibition zone", "result": "2 mm"}
{"Structure (SMILES)": "Cc1n[nH]c2ccc3nc(-c4ccc(C(=O)NCCN(C)C)cc4F)c4c(c3c12)CCCC4", "tested on": "BJ", "assay": "cell growth or viability", "conditions": "72 h", "quantity": "GI50", "result": "2.21 µM"}
{"Structure (SMILES)": "CCCS(=O)(=O)Oc1ccc(C=NNC(=O)CSc2nc3c(C)cccc3c(=O)n2-c2ccccc2)cc1OC", "tested on": "Salmonella enterica", "assay": "microbial growth, broth dilution", "test system": "TYPHIMURIUM", "quantity": "MIC", "result": "49 µg/mL"}
{"Structure (SMILES)": "CC(=O)OCC1=C(C(=O)O)N2C(=O)[C@@H](NC(=O)Cc3cccs3)[C@H]2SC1", "tested on": "Salmonella enterica", "assay": "microbial growth, broth dilution", "test system": "ATCC13076 TYPHIMURIUM", "quantity": "MIC", "result": "3.12 µg/mL"}
{"Structure (SMILES)": "CN(C)CCNC(=O)c1ccc(-c2nc3ccc4[nH]ncc4c3c3c2CCCCC3)cc1", "tested on": "BJ", "assay": "cell growth or viability", "conditions": "72 h", "quantity": "GI50", "result": "8.63 µM"}
{"Structure (SMILES)": "COc1ccccc1CNc1ccc(C(=O)O)cc1", "tested on": "NCI-H69", "assay": "cell growth or viability, resazurin", "conditions": "72 h", "quantity": "IC50", "result": "> 100 µM"}
{"Structure (SMILES)": "CCS(=O)(=O)Oc1ccc(C=NNC(=O)CSc2nc3ccc(Cl)cc3c(=O)n2-c2ccccc2)cc1", "tested on": "Salmonella enterica", "assay": "microbial growth, broth dilution", "test system": "TYPHIMURIUM", "quantity": "MIC", "result": "21 µg/mL"}
